# Experimental data taken from ChEMBL document CHEMBL1124793, “Comparative reactivity of 1-carba-1-dethiacephalosporins with cephalosporins” (J Med Chem, 1990).
# Tested on: Escherichia coli
# Assay: In vitro inhibitory activity against Escherichia coli EC14
# Format: functional
# Method in brief: (§1)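 Agar dilution: compounds were diluted in 0.1 M phosphate buffer, pH 7.0, and mixed at 50 °C into Mueller–Hinton agar with 1% Bacto-Supplement C. Fresh overnight cultures were diluted to about 1 × 10^4 cells/μL and spotted at 1 μL. Plates were incubated overnight at 35 °C in ambient air. MIC (μg/mL) was the lowest concentration preventing visible growth.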
row,Structure (SMILES),MIC [µg/mL]
1,CO/N=C(\C(=O)N[C@@H]1C(=O)N2C(C(=O)O)=CCS[C@H]12)c1csc(N)n1 [CEFTIZOXIME],0.015
2,O=C(COc1ccccc1)N[C@@H]1C(=O)N2C(C(=O)O)=C(Cl)CC[C@H]12,8
3,CC1=C(C(=O)O)N2C(=O)[C@@H](NC(=O)COc3ccccc3)[C@H]2CC1,128
4,CC1=C(C(=O)O)N2C(=O)[C@@H](NC(=O)COc3ccccc3)[C@H]2SC1,128
5,CS(=O)(=O)OC1=C(C(=O)O)N2C(=O)[C@@H](NC(=O)COc3ccccc3)[C@H]2CC1,32
6,COCC1=C(C(=O)O)N2C(=O)[C@@H](NC(=O)COc3ccccc3)[C@H]2CC1,32
7,O=C(COc1ccccc1)N[C@@H]1C(=O)N2C(C(=O)O)=C(Cl)CS[C@H]12,64

# Tested on: Pseudomonas aeruginosa
# Assay: In vitro inhibitory activity against Pseudomonas aeruginosa X258
# Format: functional
# Method in brief: as §1
row,Structure (SMILES),MIC [µg/mL]
1,CO/N=C(\C(=O)N[C@@H]1C(=O)N2C(C(=O)O)=CCS[C@H]12)c1csc(N)n1 [CEFTIZOXIME],32
2,O=C(COc1ccccc1)N[C@@H]1C(=O)N2C(C(=O)O)=C(Cl)CC[C@H]12,128
3,CC1=C(C(=O)O)N2C(=O)[C@@H](NC(=O)COc3ccccc3)[C@H]2CC1,128
4,CC1=C(C(=O)O)N2C(=O)[C@@H](NC(=O)COc3ccccc3)[C@H]2SC1,128
5,CS(=O)(=O)OC1=C(C(=O)O)N2C(=O)[C@@H](NC(=O)COc3ccccc3)[C@H]2CC1,128
6,COCC1=C(C(=O)O)N2C(=O)[C@@H](NC(=O)COc3ccccc3)[C@H]2CC1,128
7,O=C(COc1ccccc1)N[C@@H]1C(=O)N2C(C(=O)O)=C(Cl)CS[C@H]12,128

# Tested on: not listed separately
# Assay: Half-life is evaluated
# Format: ADME
# Method in brief: (§2)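 Parent β-lactam loss followed by HPLC, starting at 3.9 × 10^-4–1 × 10^-3 M, at 35 °C and μ = 0.5. pH was held at 10 by a pH-stat adding NaOH. Pseudo-first-order rate constants were derived, with half-lives from these rates. Some runs were done at pH 11, and the constant was taken as 1/10 of the observed value, assuming proportionality to [OH].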
row,Structure (SMILES),half-life [h]
1,O=C(Cc1cccs1)N[C@@H]1C(=O)N2C(C(=O)O)=C(C(=O)O)CS[C@H]12,2.04
2,CO/N=C(\C(=O)N[C@@H]1C(=O)N2C(C(=O)O)=CCS[C@H]12)c1csc(N)n1 [CEFTIZOXIME],6.08
3,O=C(COc1ccccc1)N[C@@H]1C(=O)N2C(C(=O)O)=C(Cl)CC[C@H]12,15.8
4,CC1=C(C(=O)O)N2C(=O)[C@@H](NC(=O)COc3ccccc3)[C@H]2CC1,433
5,CC1=C(C(=O)O)N2C(=O)[C@@H](NC(=O)COc3ccccc3)[C@H]2SC1,8.74
6,CS(=O)(=O)OC1=C(C(=O)O)N2C(=O)[C@@H](NC(=O)COc3ccccc3)[C@H]2CC1,7.79
7,COCC1=C(C(=O)O)N2C(=O)[C@@H](NC(=O)COc3ccccc3)[C@H]2CC1,46.5
8,O=C(Cc1cccs1)N[C@@H]1C(=O)N2C(C(=O)O)=C(C(=O)O)CC[C@H]12,66
9,O=C(COc1ccccc1)N[C@@H]1C(=O)N2C(C(=O)O)=C(Cl)CS[C@H]12,0.774

# Tested on: not listed separately
# Assay: Pseudo-first-order rate constant at pH 10, micro=0.5, 35 degrees Centigrade
# Format: ADME
# Method in brief: as §2
row,Structure (SMILES),K [h⁻¹]
1,O=C(COc1ccccc1)N[C@@H]1C(=O)N2C(C(=O)O)=C(Cl)CC[C@H]12,0.0438
2,CC1=C(C(=O)O)N2C(=O)[C@@H](NC(=O)COc3ccccc3)[C@H]2CC1,0.0016
3,COCC1=C(C(=O)O)N2C(=O)[C@@H](NC(=O)COc3ccccc3)[C@H]2CC1,0.0149

# Tested on: not listed separately
# Assay: Pseudo-first-order rate constant at pH 10 and 35 degrees Centigrade
# Format: ADME
# Method in brief: as §2
row,Structure (SMILES),K [h⁻¹]
1,O=C(Cc1cccs1)N[C@@H]1C(=O)N2C(C(=O)O)=C(C(=O)O)CS[C@H]12,0.34
2,CO/N=C(\C(=O)N[C@@H]1C(=O)N2C(C(=O)O)=CCS[C@H]12)c1csc(N)n1 [CEFTIZOXIME],0.114
3,CC1=C(C(=O)O)N2C(=O)[C@@H](NC(=O)COc3ccccc3)[C@H]2SC1,0.0793
4,CS(=O)(=O)OC1=C(C(=O)O)N2C(=O)[C@@H](NC(=O)COc3ccccc3)[C@H]2CC1,0.089
5,O=C(Cc1cccs1)N[C@@H]1C(=O)N2C(C(=O)O)=C(C(=O)O)CC[C@H]12,0.0105
6,O=C(COc1ccccc1)N[C@@H]1C(=O)N2C(C(=O)O)=C(Cl)CS[C@H]12,0.895

# Tested on: Streptococcus pyogenes
# Assay: In vitro inhibitory activity against Streptococcus pyogenes Park
# Format: functional
# Method in brief: as §1
row,Structure (SMILES),MIC [µg/mL]
1,CO/N=C(\C(=O)N[C@@H]1C(=O)N2C(C(=O)O)=CCS[C@H]12)c1csc(N)n1 [CEFTIZOXIME],0.015
2,O=C(COc1ccccc1)N[C@@H]1C(=O)N2C(C(=O)O)=C(Cl)CC[C@H]12,0.25
3,CC1=C(C(=O)O)N2C(=O)[C@@H](NC(=O)COc3ccccc3)[C@H]2CC1,1
4,CC1=C(C(=O)O)N2C(=O)[C@@H](NC(=O)COc3ccccc3)[C@H]2SC1,1
5,CS(=O)(=O)OC1=C(C(=O)O)N2C(=O)[C@@H](NC(=O)COc3ccccc3)[C@H]2CC1,0.5
6,COCC1=C(C(=O)O)N2C(=O)[C@@H](NC(=O)COc3ccccc3)[C@H]2CC1,0.25
7,O=C(COc1ccccc1)N[C@@H]1C(=O)N2C(C(=O)O)=C(Cl)CS[C@H]12,0.25

# Tested on: Enterobacter cloacae
# Assay: In vitro inhibitory activity against Enterobacter cloacae EB5
# Format: functional
# Method in brief: as §1
row,Structure (SMILES),MIC [µg/mL]
1,CO/N=C(\C(=O)N[C@@H]1C(=O)N2C(C(=O)O)=CCS[C@H]12)c1csc(N)n1 [CEFTIZOXIME],0.06
2,O=C(COc1ccccc1)N[C@@H]1C(=O)N2C(C(=O)O)=C(Cl)CC[C@H]12,128
3,CC1=C(C(=O)O)N2C(=O)[C@@H](NC(=O)COc3ccccc3)[C@H]2CC1,128
4,CC1=C(C(=O)O)N2C(=O)[C@@H](NC(=O)COc3ccccc3)[C@H]2SC1,128
5,CS(=O)(=O)OC1=C(C(=O)O)N2C(=O)[C@@H](NC(=O)COc3ccccc3)[C@H]2CC1,128
6,COCC1=C(C(=O)O)N2C(=O)[C@@H](NC(=O)COc3ccccc3)[C@H]2CC1,128
7,O=C(COc1ccccc1)N[C@@H]1C(=O)N2C(C(=O)O)=C(Cl)CS[C@H]12,128

# Tested on: Staphylococcus aureus
# Assay: In vitro inhibitory activity against Staphylococcus aureus X1.1
# Format: functional
# Method in brief: as §1
row,Structure (SMILES),MIC [µg/mL]
1,CO/N=C(\C(=O)N[C@@H]1C(=O)N2C(C(=O)O)=CCS[C@H]12)c1csc(N)n1 [CEFTIZOXIME],4
2,O=C(COc1ccccc1)N[C@@H]1C(=O)N2C(C(=O)O)=C(Cl)CC[C@H]12,1
3,CC1=C(C(=O)O)N2C(=O)[C@@H](NC(=O)COc3ccccc3)[C@H]2CC1,4
4,CC1=C(C(=O)O)N2C(=O)[C@@H](NC(=O)COc3ccccc3)[C@H]2SC1,4
5,CS(=O)(=O)OC1=C(C(=O)O)N2C(=O)[C@@H](NC(=O)COc3ccccc3)[C@H]2CC1,0.5
6,COCC1=C(C(=O)O)N2C(=O)[C@@H](NC(=O)COc3ccccc3)[C@H]2CC1,0.5
7,O=C(COc1ccccc1)N[C@@H]1C(=O)N2C(C(=O)O)=C(Cl)CS[C@H]12,0.25

# Tested on: Providencia rettgeri
# Assay: In vitro inhibitory activity against Proteus rettgeri C24
# Format: functional
# Method in brief: as §1
row,Structure (SMILES),MIC [µg/mL]
1,CO/N=C(\C(=O)N[C@@H]1C(=O)N2C(C(=O)O)=CCS[C@H]12)c1csc(N)n1 [CEFTIZOXIME],0.008
2,O=C(COc1ccccc1)N[C@@H]1C(=O)N2C(C(=O)O)=C(Cl)CC[C@H]12,128
3,CC1=C(C(=O)O)N2C(=O)[C@@H](NC(=O)COc3ccccc3)[C@H]2CC1,128
4,CC1=C(C(=O)O)N2C(=O)[C@@H](NC(=O)COc3ccccc3)[C@H]2SC1,128
5,CS(=O)(=O)OC1=C(C(=O)O)N2C(=O)[C@@H](NC(=O)COc3ccccc3)[C@H]2CC1,128
6,COCC1=C(C(=O)O)N2C(=O)[C@@H](NC(=O)COc3ccccc3)[C@H]2CC1,128
7,O=C(COc1ccccc1)N[C@@H]1C(=O)N2C(C(=O)O)=C(Cl)CS[C@H]12,128

# Tested on: Klebsiella pneumoniae
# Assay: In vitro inhibitory activity against Klebsiella X26
# Format: functional
# Method in brief: as §1
row,Structure (SMILES),MIC [µg/mL]
1,CO/N=C(\C(=O)N[C@@H]1C(=O)N2C(C(=O)O)=CCS[C@H]12)c1csc(N)n1 [CEFTIZOXIME],0.008
2,O=C(COc1ccccc1)N[C@@H]1C(=O)N2C(C(=O)O)=C(Cl)CC[C@H]12,8
3,CC1=C(C(=O)O)N2C(=O)[C@@H](NC(=O)COc3ccccc3)[C@H]2CC1,32
4,CC1=C(C(=O)O)N2C(=O)[C@@H](NC(=O)COc3ccccc3)[C@H]2SC1,64
5,CS(=O)(=O)OC1=C(C(=O)O)N2C(=O)[C@@H](NC(=O)COc3ccccc3)[C@H]2CC1,8
6,COCC1=C(C(=O)O)N2C(=O)[C@@H](NC(=O)COc3ccccc3)[C@H]2CC1,8
7,O=C(COc1ccccc1)N[C@@H]1C(=O)N2C(C(=O)O)=C(Cl)CS[C@H]12,8

# Tested on: Haemophilus influenzae
# Assay: In vitro inhibitory activity against Haemophilus influenza C.L
# Format: functional
# Method in brief: as §1
row,Structure (SMILES),MIC [µg/mL]
1,CO/N=C(\C(=O)N[C@@H]1C(=O)N2C(C(=O)O)=CCS[C@H]12)c1csc(N)n1 [CEFTIZOXIME],0.015
2,O=C(COc1ccccc1)N[C@@H]1C(=O)N2C(C(=O)O)=C(Cl)CC[C@H]12,4
3,CC1=C(C(=O)O)N2C(=O)[C@@H](NC(=O)COc3ccccc3)[C@H]2CC1,32
4,CC1=C(C(=O)O)N2C(=O)[C@@H](NC(=O)COc3ccccc3)[C@H]2SC1,16
5,CS(=O)(=O)OC1=C(C(=O)O)N2C(=O)[C@@H](NC(=O)COc3ccccc3)[C@H]2CC1,8
6,COCC1=C(C(=O)O)N2C(=O)[C@@H](NC(=O)COc3ccccc3)[C@H]2CC1,8
7,O=C(COc1ccccc1)N[C@@H]1C(=O)N2C(C(=O)O)=C(Cl)CS[C@H]12,2
